Measurements from ChEMBL document CHEMBL4359917, “Design, synthesis, and biological evaluation of novel benzodiazepine derivatives as anticancer agents through inhibition of tubulin polymerization in vitro and in vivo” (Eur J Med Chem, 2019).
Activity calls are given as the source filed them. No cut-off for these calls is given here.

Tests used:
MDA-MB-231 = assay: Antiproliferative activity against human MDA-MB-231 cells assessed as cell growth inhibition measured after 48 hrs by MTT assay; format: functional, cell-based; details: MDA-MB-231, 48 h
Method in brief: (§1)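 Cancer cell lines exposed to compounds for 48 h; viability read by MTT assay. IC50 reported as mean ± SD from at least three independent experiments.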

A549 [1] = assay: Disruption of microtubule organization in human A549 cells assessed as microtubule spindle shrunk at 1 to 10 nM measured after 24 hrs by immunofluorescence laser confocal microscopy analysis; format: functional, cell-based
Method in brief: (§2)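 A549 cells plated in confocal dishes and exposed to DMSO or compound at 1, 5 or 10 nM for 24 h. Cells were fixed, immunostained for microtubules and imaged by laser confocal microscopy. Performed three times.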

[2] = Metabolic stability in Sprague-Dawley rat liver microsomes assessed as parent compound remaining after 60 mins in presence of NADPH by HPLC-UV-MS analysis; format: ADME, Microsome; details: read-out: Stability
Method in brief: (§3)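 Compound incubated with rat liver microsomes in buffer containing an NADPH regenerating system. Percentage of parent remaining was determined at time points up to 180 min, and half-life was derived.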

A549 [3] = assay: Induction of apoptosis in human A549 cells assessed as live cells at 1 nM after 24 hrs by annexin V-FITC/propidium iodide staining based flow cytometry (reference value: 99.75 %); format: functional
Method in brief: (§4)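 A549 cells treated at 1, 5 or 10 nM for 24 or 48 h, then analysed by flow cytometry. Quadrants: upper left necrotic, upper right late apoptotic, bottom left live, bottom right early apoptotic. Three experiments; representative results shown.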

in vitro = details: Sprague-Dawley, rat, liver microsomes
A549 [4] = assay: Induction of apoptosis in human A549 cells assessed as necrotic cells at 1 nM after 24 hrs by annexin V-FITC/propidium iodide staining based flow cytometry (reference value: 0.03 %); format: functional; method in brief: as §4
[5] = Half-life in Sprague-Dawley rat liver microsomes in presence of NADPH by HPLC-UV-MS analysis; format: ADME, Microsome; method in brief: as §3
A549 [6] = assay: Induction of apoptosis in human A549 cells assessed as late apoptotic cells at 10 nM after 24 hrs by annexin V-FITC/propidium iodide staining based flow cytometry (reference value: 0.02 %); format: functional; method in brief: as §4
[7] = Metabolic stability in Sprague-Dawley rat liver microsomes assessed as parent compound remaining after 120 mins in presence of NADPH by HPLC-UV-MS analysis; format: ADME, Microsome; details: read-out: Stability; method in brief: as §3
A549 [8] = assay: Induction of apoptosis in human A549 cells assessed as necrotic cells at 10 nM after 24 hrs by annexin V-FITC/propidium iodide staining based flow cytometry (reference value: 0.03 %); format: functional; method in brief: as §4
HeLa = assay: Antiproliferative activity against human HeLa cells assessed as cell growth inhibition measured after 48 hrs by MTT assay; format: functional, cell-based; method in brief: as §1
[9] = Metabolic stability in Sprague-Dawley rat liver microsomes assessed as parent compound remaining after 150 mins in presence of NADPH by HPLC-UV-MS analysis; format: ADME, Microsome; details: Sprague-Dawley, liver microsomes, read-out: Stability; method in brief: as §3
A549 [10] = assay: Induction of apoptosis in human A549 cells assessed as early apoptotic cells at 1 nM after 48 hrs by annexin V-FITC/propidium iodide staining based flow cytometry (reference value: 0.19 %); format: functional; method in brief: as §4
A549 [11] = assay: Induction of apoptosis in human A549 cells assessed as late apoptotic cells at 1 nM after 48 hrs by annexin V-FITC/propidium iodide staining based flow cytometry (reference value: 0.02 %); format: functional; method in brief: as §4
A549 [12] = assay: Disruption of microtubule organization in human A549 cells assessed as appearance of dotted disorder formations at 10 nM measured after 24 hrs by immunofluorescence laser confocal microscopy analysis; format: functional, cell-based; method in brief: as §2
A549 [13] = assay: Induction of apoptosis in human A549 cells assessed as necrotic cells at 10 nM after 48 hrs by annexin V-FITC/propidium iodide staining based flow cytometry (reference value: 0.03 %); format: functional; method in brief: as §4
A549 [14] = assay: Induction of apoptosis in human A549 cells assessed as necrotic cells at 1 nM after 48 hrs by annexin V-FITC/propidium iodide staining based flow cytometry (reference value: 0.03 %); format: functional; method in brief: as §4
A549 [15] = assay: Induction of apoptosis in human A549 cells assessed as live cells at 5 nM after 48 hrs by annexin V-FITC/propidium iodide staining based flow cytometry (reference value: 99.75 %); format: functional; method in brief: as §4
A549 [16] = assay: Induction of apoptosis in human A549 cells assessed as late apoptotic cells at 1 nM after 24 hrs by annexin V-FITC/propidium iodide staining based flow cytometry (reference value: 0.02 %); format: functional; method in brief: as §4
A549 [17] = assay: Induction of apoptosis in human A549 cells assessed as early apoptotic cells at 1 nM after 24 hrs by annexin V-FITC/propidium iodide staining based flow cytometry (reference value: 0.19 %); format: functional; method in brief: as §4
[18] = Metabolic stability in Sprague-Dawley rat liver microsomes assessed as parent compound remaining after 30 mins in presence of NADPH by HPLC-UV-MS analysis; format: ADME, Microsome; details: read-out: Stability; method in brief: as §3
A549 [19] = assay: Induction of apoptosis in human A549 cells assessed as live cells at 5 nM after 24 hrs by annexin V-FITC/propidium iodide staining based flow cytometry (reference value: 99.75 %); format: functional; method in brief: as §4
Tubulin (Sus scrofa) = Tubulin (Sus scrofa) (UniProt P02554+P02550); assay: (§5) Inhibition of porcine brain tubulin polymerization assessed as decrease in fluorescence intensity measured every 60 sec for 90 mins in presence of GTP by DAPI staining based fluorescence assay
Method in brief: (§6)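 Purified unpolymerised tubulin in reaction buffer incubated at 37 °C without or with compound at 0.75-7.5 µM. Polymerisation was followed as a rise in fluorescence intensity, and IC50 was derived. Performed three times.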

Tubulin = Tubulin (Sus scrofa, UniProt P02554+P02550); assay: as §5; method in brief: as §6
A549 [20] = assay: Cell cycle arrest in human A549 cells assessed as increase in cell accumulation at G2/M phase at 1 to 10 nM by RNase/propidium iodide staining based flow cytometry analysis; format: functional; details: TDE = time-dependent effect
A549 [21] = assay: Induction of apoptosis in human A549 cells assessed as necrotic cells at 5 nM after 48 hrs by annexin V-FITC/propidium iodide staining based flow cytometry (reference value: 0.03 %); format: functional; method in brief: as §4
A549 [22] = assay: Induction of apoptosis in human A549 cells assessed as late apoptotic cells at 5 nM after 48 hrs by annexin V-FITC/propidium iodide staining based flow cytometry (reference value: 0.02 %); format: functional; method in brief: as §4
A549 [23] = assay: Induction of apoptosis in human A549 cells assessed as early apoptotic cells at 5 nM after 24 hrs by annexin V-FITC/propidium iodide staining based flow cytometry (reference value: 0.19 %); format: functional; method in brief: as §4
A549 [24] = assay: Induction of apoptosis in human A549 cells assessed as necrotic cells at 5 nM after 24 hrs by annexin V-FITC/propidium iodide staining based flow cytometry (reference value: 0.03 %); format: functional; method in brief: as §4
A549 [25] = assay: Cell cycle arrest in human A549 cells assessed as increase in cell accumulation at G2/M phase measured after 24 to 48 hrs by RNase/propidium iodide staining based flow cytometry analysis; format: functional
HCT-116 = assay: Antiproliferative activity against human HCT116 cells assessed as cell growth inhibition measured after 48 hrs by MTT assay; format: functional, cell-based; details: HCT-116, 48 h; method in brief: as §1
A549 [26] = assay: Induction of apoptosis in human A549 cells assessed as live cells at 1 nM after 48 hrs by annexin V-FITC/propidium iodide staining based flow cytometry (reference value: 99.75 %); format: functional; method in brief: as §4

Chain of Tubulin (Sus scrofa) (P02550 whole entry, looked up): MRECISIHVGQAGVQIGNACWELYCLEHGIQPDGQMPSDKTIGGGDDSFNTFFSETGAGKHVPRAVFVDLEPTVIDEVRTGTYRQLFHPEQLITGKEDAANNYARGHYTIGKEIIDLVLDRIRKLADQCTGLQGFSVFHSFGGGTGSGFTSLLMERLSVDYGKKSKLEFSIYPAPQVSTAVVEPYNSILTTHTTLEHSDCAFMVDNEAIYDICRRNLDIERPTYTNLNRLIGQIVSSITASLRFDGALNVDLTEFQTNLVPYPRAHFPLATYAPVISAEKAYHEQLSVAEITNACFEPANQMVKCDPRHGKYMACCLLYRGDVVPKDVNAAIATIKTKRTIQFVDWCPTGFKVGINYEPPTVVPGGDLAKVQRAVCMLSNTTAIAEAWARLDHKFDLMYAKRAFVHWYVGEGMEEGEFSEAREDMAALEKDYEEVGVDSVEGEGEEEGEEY
Chain of Tubulin (Sus scrofa) (P02554 whole entry, looked up): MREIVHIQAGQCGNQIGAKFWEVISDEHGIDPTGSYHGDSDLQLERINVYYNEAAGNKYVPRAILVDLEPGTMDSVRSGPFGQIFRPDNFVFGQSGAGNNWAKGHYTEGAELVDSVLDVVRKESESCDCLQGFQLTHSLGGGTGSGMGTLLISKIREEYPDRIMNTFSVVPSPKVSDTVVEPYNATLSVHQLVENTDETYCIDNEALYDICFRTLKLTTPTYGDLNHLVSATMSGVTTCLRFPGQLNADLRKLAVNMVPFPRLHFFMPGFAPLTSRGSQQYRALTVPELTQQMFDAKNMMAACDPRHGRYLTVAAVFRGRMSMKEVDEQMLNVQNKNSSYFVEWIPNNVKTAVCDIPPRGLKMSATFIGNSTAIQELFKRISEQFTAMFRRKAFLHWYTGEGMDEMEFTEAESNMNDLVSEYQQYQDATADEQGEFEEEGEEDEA

In the case of `COc1ccc2c(c1O)NC(=O)CN=C2c1cc(OC)c(OC)c([Se]C)c1`, the IC50 (MDA-MB-231) is reported as 15.5 nM, the Activity (A549 [1]) is reported as “Active” and the remaining at 1 h [2] is reported as 86.3%. For the same compound, the Activity (A549 [3]) was 94.08%, the remaining at 3 h (in vitro) was 50.4% and the Activity (A549 [4]) was 0.04%. For the same compound, the half-life [5] was 2.69 h, the Activity (A549 [6]) was 0.13% and the remaining at 2 h [7] was 66.1%. The Activity (A549 [8]) was 0.09%, the IC50 (HeLa) was 8.3 nM and the remaining at 2.5 h [9] was 57.4%. For the same compound, the Activity (A549 [10]) was 13.64%, the Activity (A549 [11]) was 3.25% and the Activity (A549 [12]) was “Active”. The Activity (A549 [13]) was 3.61%, the Activity (A549 [14]) was 0.28% and the Activity (A549 [15]) was 57.32%. The Activity (A549 [16]) was 0.17%, the Activity (A549 [17]) was 5.71% and the remaining at 0.5 h [18] was 95.6%. The Activity (A549 [19]) was 86.5%, the inhibition (Tubulin (Sus scrofa)) was “Dose-dependent effect” and the IC50 (Tubulin) was 1650 nM. For the same compound, the Activity (A549 [20]) was “Tde”, the Activity (A549 [21]) was 2.28% and the Activity (A549 [22]) was 11.71%. The Activity (A549 [23]) was 13.15%, the Activity (A549 [24]) was 0.03% and the Activity (A549 [25]) was “Dose-dependent effect”. It also gave an IC50 (HCT-116) of 8.9 nM and an Activity (A549 [26]) of 82.83%.
